Data set [1] has as its system Rattus norvegicus. The data set is described as follows: Toxicity in awake normotensive rat assessed as heart rate at 1 mg/100 g, iv measured within 2 mins (reference value: 450 +/- 57/min). The following applies: in vivo. The format is organism-based.
In data set [2] the test system is Rattus norvegicus. Briefly: Hypotensive activity in awake normotensive rat assessed as mean blood pressure at 1 mg/100 g, iv measured within 2 mins (reference value: 130 +/- 6.9 mmHg). It is filed as functional.
Data set [3] has as its system Rattus norvegicus. Briefly: Toxicity in awake normotensive rat assessed as decrease in heart rate at 1 mg/100 g, iv measured for 10 mins. It is filed as organism-based. The following applies: in vivo. Put shortly: (§1)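 Chronically catheterized, unrestrained normotensive rats received iv drug in 0.9% NaCl through the venous catheter. Heart rate was followed continuously on chart records from the arterial strain-gauge trace, from the moment of injection for at least 10 min.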

In data set [4] the test system is Rattus norvegicus. The data set is described as follows: Toxicity in awake normotensive rat assessed as decrease in heart rate at 1 mg/100 g, iv measured within 2 mins in presence of beta-adrenergic inhibitor propranolol. The format is organism-based. The following applies: in vivo.
The subject of data set [5] is Rattus norvegicus. Briefly: Hypotensive activity in awake normotensive rat assessed as decrease in mean blood pressure at 1 mg/100 g, iv measured within 2 mins in presence of beta-adrenergic inhibitor propranolol. The format is functional, organism-based.
Data set [6] in a line: Stability of the compound in 0.9% sodium chloride solution at 5 degC measured after 72 hrs. It is filed as physicochemical. The procedure, abridged:
(§2)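 Solution stability was tested by storing drug solutions in 0.9% NaCl at 5 °C. At the stated storage times the stored solutions were given iv to catheterized, unrestrained normotensive rats, and blood pressure and heart-rate responses were re-measured by arterial strain gauge.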

For data set [7], the system named is Rattus norvegicus. The data set is described as follows: Toxicity in awake normotensive rat assessed as heart rate at 1 mg/100 g, iv measured within 2 mins (reference value: 430 +/- 50/min). The format is organism-based. The following applies: in vivo.
The subject of data set [8] is Rattus norvegicus. The data set is described as follows: Toxicity in awake normotensive rat assessed as heart rate at 2 mg/100 g, iv measured within 2 mins (reference value: 420/min). The following applies: in vivo. It is filed as organism-based.
The subject of data set [9] is Rattus norvegicus. Briefly: Toxicity in awake normotensive rat assessed as cardiac arrest at 4 mg/100 g, iv measured within 2 mins. The note with it: in vivo. It is filed as organism-based.
Data set [10] has as its system Rattus norvegicus. Briefly: Hypotensive activity in awake normotensive rat assessed as mean blood pressure at 1 mg/100 g, iv measured within 2 mins (reference value: 125 +/- 16 mmHg). The format is functional.
Data set [11] deals with Rattus norvegicus. The data set is described as follows: Hypotensive activity in awake normotensive rat assessed as mean blood pressure at 2 mg/100 g, iv measured within 2 mins (reference value: 125 mmHg). The format is functional.
Data set [12] deals with Rattus norvegicus. Briefly: Toxicity in awake normotensive rat assessed as decrease in heart rate at 2 mg/100 g, iv measured for 10 mins. The format is organism-based. The note with it: in vivo. Put shortly:
as §1

The subject of data set [13] is Rattus norvegicus. Briefly: Toxicity in awake normotensive rat assessed as decrease in heart rate at 2 mg/100 g, iv measured within 2 mins in presence of beta-adrenergic inhibitor propranolol. The format is organism-based. The following applies: in vivo.
Data set [14] deals with Rattus norvegicus. Briefly: Hypotensive activity in awake normotensive rat assessed as decrease in mean blood pressure at 2 mg/100 g, iv measured within 2 mins in presence of beta-adrenergic inhibitor propranolol. It is filed as functional, organism-based.
The species entered for data set [15] is Rattus norvegicus. Briefly: Hypotensive activity in spontaneous hypertensive rat model measured after 48 hrs. The format is functional, organism-based.
The species named for data set [16] is Rattus norvegicus. Briefly: Toxicity in spontaneous hypertensive rat model assessed as bradycardia measured after 48 hrs. The following applies: in vivo. The format is organism-based.
The nature of data set [17]: Stability of the compound in 0.9% sodium chloride solution at 5 degC measured within 1 hr. The format is physicochemical. Put shortly: as §2
Data set [18] concerns Rattus norvegicus. The data set is described as follows: Toxicity in awake normotensive rat assessed as heart rate at 1 mg/100 g, iv measured within 2 mins (reference value: 430 +/- 40/min). The format is organism-based. The note with it: in vivo.
Data set [19] deals with Rattus norvegicus. The data set is described as follows: Hypotensive activity in awake normotensive rat assessed as mean blood pressure at 1 mg/100 g, iv measured within 2 mins (reference value: 115 +/- 17 mmHg). The format is functional.
Data set [20] is described as follows: Stability of the compound in 0.9% sodium chloride solution at 5 degC measured after 24 hrs. The format is physicochemical. The procedure, abridged: as §2

Active and inactive are the calls of the source. No cut-off for these calls is given here.

In the case of `CCCCCCCCCCCCCCCC1CCC(COP(=O)([O-])O)C1.[Na+]` (stereo unspecified), the heart rate in the data set with Rattus norvegicus [1] stood at 375 beats/min. In addition, the Activity is 120 mmHg in the data set with Rattus norvegicus [2], “Toxic” with Rattus norvegicus [3] and “Toxic” with Rattus norvegicus [4]. For the same compound, in the data set with Rattus norvegicus [5], the result was Active. The Stability entry in [6] is “Stable”.

In the case of `CCCCCCCCCCCCCCCC1OCC(COP(=O)([O-])O)O1.[Na+]` (stereo unspecified), the heart rate with Rattus norvegicus [7] was 310 beats/min; with Rattus norvegicus [8], 250 beats/min. In addition, the Activity result is “Toxic” with Rattus norvegicus [9]; 100 mmHg in the data set on Rattus norvegicus [10]; 100 mmHg with Rattus norvegicus [11]; “Toxic” in the data set on Rattus norvegicus [3]; “Toxic” in the data set with Rattus norvegicus [12]; “Toxic” in the data set with Rattus norvegicus [4]. In addition, the Activity entry with Rattus norvegicus [13] and in the data set listed under Rattus norvegicus [16] was “Toxic” in each case. Further, the result in the data set on Rattus norvegicus [5], in the data set on Rattus norvegicus [14] and in the data set listed under Rattus norvegicus [15] was Active. Further, in data set [17], the Stability entry is listed as “Unstable”.

Take `CCCCCCCCCCCCCCCC1CCC(COP(=O)([O-])O)O1.[Na+]` (stereo unspecified): in the data set with Rattus norvegicus [18], the heart rate was found to be 350 beats/min. For the same compound, the Activity is reported as 100 mmHg in the data set with Rattus norvegicus [19], “Toxic” in the data set on Rattus norvegicus [3] and “Toxic” in the data set on Rattus norvegicus [4]. Moreover, in the data set on Rattus norvegicus [5], the outcome was Active. Besides, in data set [20], the Stability entry is given as “Stable”.
